Results pooled from the literature.
Lines come from different studies, so protocols differ.
Target: Calcium/calmodulin-dependent protein kinase type IV (CAMK4, Homo sapiens, UniProt Q16566)
One construct used (Q16566 1-473): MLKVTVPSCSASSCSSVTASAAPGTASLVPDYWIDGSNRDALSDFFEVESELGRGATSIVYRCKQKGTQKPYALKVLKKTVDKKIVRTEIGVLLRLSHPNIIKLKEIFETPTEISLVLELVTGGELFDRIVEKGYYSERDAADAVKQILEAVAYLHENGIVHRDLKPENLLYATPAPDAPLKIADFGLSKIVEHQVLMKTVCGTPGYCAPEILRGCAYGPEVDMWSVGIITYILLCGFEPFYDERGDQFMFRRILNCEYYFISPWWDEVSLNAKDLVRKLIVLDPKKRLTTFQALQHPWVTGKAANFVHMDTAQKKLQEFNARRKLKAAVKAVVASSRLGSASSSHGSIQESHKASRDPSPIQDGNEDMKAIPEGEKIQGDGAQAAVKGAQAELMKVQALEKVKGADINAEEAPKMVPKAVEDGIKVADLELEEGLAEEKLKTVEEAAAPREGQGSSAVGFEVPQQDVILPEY

Compound | test | setting | measurement | value
Oc1cccc(-c2nc(N3CCOCC3)c3oc4ncccc4c3n2)c1 | cell-free assay | 0.5 µM | remaining signal | 103%
CCN1CCC2(CC1)NC(=O)c1c(c3ccc(Cl)c(Cl)c3n1C)C2C#N (racemic) | thermal stability, DSF | 10 µM | ΔTm | 0.1 °C
COc1cc(Cl)c(C(=O)N[C@@H](CN[C@H]2CC[C@@H](N)CC2)Cc2ccc(C#N)cc2)cc1-c1ccc(CN[C@H](C)c2ccc(C)cc2)o1 | enzyme activity, inhibitor | 1 µM | remaining activity | 92%
O=C(NCc1ncc(C(F)(F)F)cc1Cl)c1ccc2c(c1)C1(CCS(=O)(=O)CC1)[C@H](C1CC1)N2S(=O)(=O)c1ccc(F)cc1 | cell-free assay, competition with immobilised ligand | 1 µM | remaining binding | 86%
CN1CCC2(CC1)NC(=O)c1c(c3ccc(Cl)c(Cl)c3n1C)C2C#N (racemic) | thermal stability, DSF | 10 µM | ΔTm | -0.2 °C
CN(C)C1CCN(CC#Cc2nn(C3CCCC3)c3nc(NCc4ccccc4)ncc23)C1 (stereo not drawn) | enzyme activity, inhibitor, FRET | 0.1 µM | inhibition | 4%
O=C(Nc1cnn(-c2csc(C(=O)NC3COC3)c2)c1)Nc1c(F)cccc1Cl | enzyme activity, inhibitor | 5 µM | remaining activity | 98.7%
CC/C(=N\NC(=O)NCc1cccc(O)c1)c1ccc(O)c(C)c1O | enzyme activity, inhibitor | 0.1 µM | inhibition | 1.3%
Cc1ncc([N+](=O)[O-])n1C(=NO)c1ccccc1C(F)(F)F | enzyme activity, inhibitor | 10 µM | inhibition | 27.6%
CNC(=O)c1cc(Oc2ccc(NC(=O)Nc3ccc(Cl)c(C(F)(F)F)c3)cc2)ccn1 | enzyme activity, inhibitor | 0.3 µM | inhibition | -4%
Cc1nccc(COC(=O)N2C[C@@H]3[C@@H](CNC(=O)c4ccc5[nH]nnc5c4)[C@@H]3C2)n1 | cell-free assay, competition with immobilised ligand | 1 µM | remaining binding | 95%
Cn1c2c(c3ccc(Cl)c(Cl)c31)C(C#N)C1(CCN(C(=O)OC(C)(C)C)CC1)NC2=O (racemic) | thermal stability, DSF | 10 µM | ΔTm | -0.3 °C
COc1cc2ncnc(Nc3ccc(Oc4ccccc4)cc3C)c2cc1OC | enzyme activity, inhibitor | 1 µM | inhibition | -20%
CC1=C(C#N)C(c2ccc3c(c2)c(NC(=O)c2ccccc2C)nn3C)C(C#N)=C(C)N1 | cell-free assay, competition with immobilised ligand | 1 µM | remaining binding | 70%
Nc1ncnc2occ(-c3ccc(NC(=O)Nc4cc(C(F)(F)F)ccc4F)cc3)c12 | cell-free assay, inhibitor | 20 µM | remaining signal | 1.5%
N#CCCc1ccc2c(c1)-c1[nH]c3ccc([N+](=O)[O-])cc3c1CC(=O)N2 | cell-free assay | 0.5 µM | remaining signal | 98.4%
Cc1cnc(NC2CCOCC2)nc1-n1cnc(C(=O)NC(CN)c2cc(F)cc(Cl)c2)c1 (stereo not drawn) | enzyme activity, inhibitor, radiometric | 1 µM | remaining activity | 49%

Compound | test | setting | measurement | value
Clc1ccc(Nc2nnc(Cc3ccncc3)c3ccccc23)cc1 | cell-free assay | 0.5 µM | remaining signal | 93.4%
CCN(CC)CCNC(=O)c1c(C)[nH]c(/C=C2\C(=O)Nc3ccc(F)cc32)c1C | enzyme activity, inhibitor | 0.3 µM | inhibition | 22%
COc1cc2c(N3CCN(C(=O)Nc4ccc(OC(C)C)cc4)CC3)ncnc2cc1OCCCN1CCCCC1 | cell-free assay | 0.5 µM | remaining signal | 99.3%
CCC1(CC)NC(=O)c2c(c3ccc(Cl)c(Cl)c3n2C)C1C#N (stereo not drawn) | thermal stability, DSF | 10 µM | ΔTm | -0.2 °C
COc1ccc2c(c1)O[C@@H](c1ccc(OC)c(OC)c1)C[C@H]2NC(=O)C1(c2ccc3c(c2)OC(F)(F)O3)CC1 | cell-free assay, competition with immobilised ligand | 1 µM | remaining binding | 89%
CNc1cccc2cc(C(=O)Nc3ccc(C(=O)O)cc3)c(=O)[nH]c12 | enzyme activity, inhibitor | 10 µM | inhibition | 11%
CC1(C)NC(=O)c2[nH]c3c(Cl)c(Cl)ccc3c2C1C#N (stereo not drawn) | thermal stability, DSF | 10 µM | ΔTm | -0.1 °C
Cc1c[nH]c2nccc(Oc3c(F)cc(Nc4cc(Cl)nc(N)n4)cc3F)c12 | cell-free assay, competition with immobilised ligand | 0.1 µM | remaining binding | 100%
Cn1c2c(c3ccccc31)C(C#N)C(C)(C)NC2=O (stereo not drawn) | thermal stability, DSF | 10 µM | ΔTm | 0 °C
O=S(=O)(NC1CCC(c2cc(F)ccc2F)(S(=O)(=O)c2ccc(Cl)cc2)CC1)C(F)(F)F (stereo not drawn) | cell-free assay, competition with immobilised ligand | 1 µM | remaining binding | 100%
O=C1Nc2ccc(Cl)cc2C1=Cc1cc(Cl)c(O)c(Cl)c1 | cell-free assay | 0.5 µM | remaining signal | 96.8%
CC(C)(C)c1nc2c(s1)c1nc(N)ncc1c1ccc(NS(=O)(=O)c3c(F)cccc3F)c(F)c12 | enzyme activity, inhibitor, radiometric | 1 µM | remaining activity | 94%
CCC(=O)N[C@@H]1CC[C@H](C(=O)N(C)c2ccc(-c3nc4ccccc4o3)cc2)C1 | cell-free assay, competition with immobilised ligand | 1 µM | remaining binding | 100%
O=C1NC(=O)c2cc(Nc3ccc(F)cc3)c(Nc3ccc(F)cc3)cc21 | cell-free assay | 0.5 µM | remaining signal | 98.7%
COc1cccc(CNC(=O)c2nc3scc(COCc4ccc(C(=O)O)cc4)c3c(=O)[nH]2)c1 | cell-free assay, competition with immobilised ligand | 1 µM | remaining binding | 100%
Cc1cc(NC(=O)c2cccc3cc(-c4cccc5[nH]nc(N)c45)ccc23)ccc1F | enzyme activity, inhibitor | 0.1 µM | activity vs control | 104%
